Measured values taken from ChEMBL document CHEMBL1144116, “Tanikolide, a toxic and antifungal lactone from the marine cyanobacterium Lyngbya majuscula” (J Nat Prod, 1999).
Converted amounts (≈) assume the structure as drawn. The source made the active and inactive calls. The rule behind the calls is not given here.

How the values were obtained:
[1] = system: Salmonella enterica subsp. enterica; assay: Antibacterial activity against Salmonella choleraesuis subsp. choleraesuis ATCC 14028 at 100 ug/disk by paper disk agar plate method; type: functional, organism-based
In short: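 Standard paper sensitivity disk-agar plate method with 6 mm disks. Read-out is the diameter of the inhibition zone around the disk.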

Staphylococcus aureus = assay: Antibacterial activity against Staphylococcus aureus ATCC 12600 at 100 ug/disk by paper disk agar plate method; type: functional, organism-based
In short: (§1)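 Paper disk-agar plate diffusion with 6 mm paper disks, each loaded with 100 µg of sample. Activity is read as the diameter of the zone of inhibition around the disk.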

Candida albicans = assay: Antifungal activity against Candida albicans ATCC 14053 at 100 ug/disk by paper disk agar plate method; type: functional; in short: as §1
Pseudomonas aeruginosa = assay: Antibacterial activity against Pseudomonas aeruginosa ATCC 10145 at 100 ug/disk by paper disk agar plate method; type: functional, organism-based; in short: as §1
Escherichia coli = assay: Antibacterial activity against Escherichia coli ATCC 11775 at 100 ug/disk by paper disk agar plate method; type: functional, organism-based; in short: as §1
Bacillus subtilis = assay: Antibacterial activity against Bacillus subtilis ATCC 6051 at 100 ug/disk by paper disk agar plate method; type: functional, organism-based; in short: as §1
Carassius auratus [2] = assay: Toxicity against Carassius auratus; type: organism-based; settings: in vivo
In short: (§2)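 Single goldfish (Carassius auratus) per vessel in 50 mL distilled H2O, with sample dilutions added in 50 µL EtOH. Each fish is observed for 1 h. Samples and controls are run in duplicate.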

Biomphalaria glabrata = assay: Molluscicidal activity against Biomphalaria glabrata at 10 mg/mL after 24 hrs; type: functional; settings: read-out: LD50 (the source's name)
In short: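 Test snails: Biomphalaria glabrata. Sample stock solutions (10 mg/mL in EtOH) diluted in 10 mL distilled H2O. Snails observed after 24 h and scored dead when no heart beat was detected by dissecting light microscopy.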

Carassius auratus [3] = assay: Norcotic effect against Carassius auratus at 10 ug/mL after 1 hr; type: ADME, organism-based; settings: in vivo; in short: as §2
[4] = Toxicity against Artemia salina after 24 hrs; type: organism-based; settings: in vivo, read-out: LD50
In short: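 About 15 hatched Artemia salina in ca. 0.5 mL seawater per well with sample in 50 µL EtOH plus 4.5 mL artificial seawater (total ca. 5 mL), several concentrations, duplicate samples and controls. After 24 h at 28 °C, live and dead shrimp counted under dissecting light microscope.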

Row | SMILES | Activity [1] | Activity (Staphylococcus aureus) | Activity (Candida albicans) | Activity (Pseudomonas aeruginosa) | Activity (Escherichia coli) | Activity (Bacillus subtilis) | Activity (Carassius auratus [2]) | LC50 (Biomphalaria glabrata) [µg/mL] | zone of inhibition at 100 µg/disc (Candida albicans; read-out: IZ) [mm] | Activity (Carassius auratus [3]) | LC50 at 24 h [4] [µg/mL]
1 | CCCCCCCCC[C@@]1(CO)CC[C@@H](C)C(=O)O1 | inactive | inactive | inactive | inactive | inactive | inactive | – | – | – | – | –
2 | CCCCCCCCCCC[C@]1(CO)CCCC(=O)O1 [TANIKOLIDE] | inactive | inactive | – | inactive | inactive | inactive | Non-toxic | 9 (≈ 31.6 µM) | 13 | Toxic | 3.6 (≈ 12.7 µM)
